What was measured:
[1] = tested on: CCRF-CEM; assay: Tested for anti-HIV -1 Activity in CEM/TK- cell culture; type: functional, cell-based; conditions: Homo sapiens
Method in brief: (§1)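 HIV-1 replication assayed in human T4 lymphoblastoid CEM-SS or MT-4 cells, or thymidine kinase-deficient CEM (CEM/TK−) cells. EC50 is the concentration that inhibits HIV-1 replication by 50%. Values are averages of at least three separate experiments, with variation below ±10%.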

[2] = tested on: MT4; assay: Tested for cytotoxic concentration in MT-4 cell culture; type: functional; conditions: Homo sapiens
Method in brief: (§2)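 Viability of uninfected CEM-SS, MT-4 or CEM/TK− cells measured. CC50 is the concentration that reduces viability by 50%. Values are averages of at least three separate experiments, with variation below ±10%.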

[3] = tested on: CCRF-CEM; assay: Tested for cytotoxic concentration in CEM-SS cell culture; type: functional; conditions: Homo sapiens; method in brief: as §2
[4] = tested on: CCRF-CEM; assay: Tested for anti-HIV -1 Activity in CEM-SS cell culture; type: functional, cell-based; conditions: Homo sapiens; method in brief: as §1
[5] = tested on: MT4; assay: Tested for anti-HIV -1 Activity in MT-4 cell culture; type: functional, cell-based; conditions: Homo sapiens; method in brief: as §1
[6] = Partition coefficient (logP); type: physicochemical; conditions: octanol/water
Method in brief: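 Apparent partition coefficient (log Papp) measured as distribution between 1-octanol and potassium phosphate buffer (0.02 M, pH 7.2) by an adapted shake-flask method.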

[7] = tested on: CCRF-CEM; assay: Tested for cytotoxic concentration in CEM/TK- cell culture; type: functional; conditions: Homo sapiens; method in brief: as §2
[8] = tested on: CCRF-CEM; assay: Tested for cytotoxic concentration in CEM/TK- cell culture,(Human); type: functional; method in brief: as §2
[9] = tested on: MT4; assay: Tested for anti-HIV -1 Activity in MT-4 cell culture,(Human); type: functional, cell-based; method in brief: as §1
[10] = tested on: CCRF-CEM; assay: Tested for anti-HIV -1 Activity in CEM/TK- cell culture,(Human); type: functional, cell-based; method in brief: as §1
[11] = tested on: MT4; assay: Tested for cytotoxic concentration in MT-4 cell culture,(Human); type: functional; method in brief: as §2
[12] = tested on: CCRF-CEM; assay: Tested for anti-HIV -1 Activity in CEM-SS cell culture,(Human); type: functional, cell-based; method in brief: as §1
[13] = tested on: CCRF-CEM; assay: Tested for cytotoxic concentration in CEM-SS cell culture,(Human); type: functional; method in brief: as §2
[14] = tested on: CCRF-CEM; assay: Tested for anti-HIV -1 activity in CEM-SS cell culture; type: functional, cell-based; conditions: Homo sapiens; method in brief: as §1
[15] = tested on: MT4; assay: Tested for anti-HIV -1 activity in MT-4 cell culture; type: functional, cell-based; conditions: Homo sapiens; method in brief: as §1
[16] = tested on: CCRF-CEM; assay: Tested for cytotoxic activity in CEM/TK- cell culture; type: functional; conditions: Homo sapiens; method in brief: as §2
[17] = tested on: CCRF-CEM; assay: Tested for cytotoxic activity in CEM-SS cell culture; type: functional; conditions: Homo sapiens; method in brief: as §2
[18] = tested on: CCRF-CEM; assay: Tested for anti-HIV -1 activity in CEM/TK- cell culture; type: functional, cell-based; conditions: Homo sapiens; method in brief: as §1
[19] = tested on: MT4; assay: Tested for cytotoxic activity in MT-4 cell culture; type: functional; conditions: Homo sapiens; method in brief: as §2

Cc1cn(C2CC(N=[N+]=[N-])C(COP(=O)(OCCSC(=O)C(C)(C)C)Oc3ccc(C[C@H](N)C(=O)OC(C)(C)C)cc3)O2)c(=O)[nH]c1=O (some centres undefined)
EC50 [1]: 2700 nM
CC50 [2]: > 10000 nM
CC50 [3]: > 10000 nM
EC50 [4]: 4 nM
EC50 [5]: 42 nM
logP ([6]; read-out: logP): 2.9
CC50 [7]: > 10000 nM

Cc1cn([C@H]2C[C@H](N=[N+]=[N-])[C@@H](COP(=O)(OCCSC(=O)C(C)(C)C)Oc3ccccc3)O2)c(=O)[nH]c1=O (some centres undefined)
CC50 [8]: > 10000 nM
EC50 [9]: 70 nM
EC50 [10]: 3500 nM
CC50 [11]: > 10000 nM
EC50 [12]: 2 nM
logP [6]: 3.46

Cc1cn(C2CC(N=[N+]=[N-])C(COP(=O)(OCCSC(=O)C(C)(C)C)Oc3ccc(C[C@H](NC(=O)OC(C)(C)C)C(=O)OC(C)(C)C)cc3)O2)c(=O)[nH]c1=O (some centres undefined)
EC50 [1]: 900 nM
CC50 [2]: > 1000 nM
CC50 [3]: > 1000 nM
EC50 [4]: 34 nM
EC50 [5]: 250 nM
logP ([6]; read-out: logP): 4.29
CC50 [7]: > 1000 nM

Cc1cn(C2CC(N=[N+]=[N-])C(COP(=O)(OCCSC(=O)C(C)(C)C)Oc3ccc(C[C@H](N)C(=O)O)cc3)O2)c(=O)[nH]c1=O (some centres undefined)
CC50 [8]: > 100000 nM
EC50 [9]: 75 nM
EC50 [10]: 29000 nM
CC50 [11]: > 10000 nM
CC50 [13]: > 100000 nM
EC50 [12]: 6 nM
logP ([6]; read-out: logP): 0.24

COC(=O)[C@H](Cc1ccc(OP(=O)(OCCSC(=O)C(C)(C)C)OCC2OC(n3cc(C)c(=O)[nH]c3=O)CC2N=[N+]=[N-])cc1)NC(=O)OC(C)(C)C (some centres undefined)
EC50 [1]: 2300 nM
CC50 [2]: > 10000 nM
CC50 [3]: > 10000 nM
EC50 [4]: 1 nM
EC50 [5]: 33 nM
logP ([6]; read-out: logP): 3.48
CC50 [7]: > 10000 nM

Cc1cn([C@H]2C[C@H](N=[N+]=[N-])[C@@H](CO)O2)c(=O)[nH]c1=O [ZIDOVUDINE]
EC50 [1]: > 100000 nM
CC50 [2]: > 1000 nM
CC50 [3]: > 1000 nM
EC50 [4]: 3 nM
EC50 [5]: 15 nM
logP ([6]; read-out: logP): 0.06
CC50 [7]: > 100000 nM

Cc1cn(C2CC(N=[N+]=[N-])C(COP(=O)(OCCSC(=O)C(C)(C)C)OCCSC(=O)C(C)(C)C)O2)c(=O)[nH]c1=O (centres undefined)
EC50 [1]: 450 nM
CC50 [2]: > 10000 nM
CC50 [3]: > 10000 nM
EC50 [4]: 15 nM
logP ([6]; read-out: logP): 3.73
CC50 [7]: > 10000 nM

COC(=O)[C@@H](N)Cc1ccc(OP(=O)(OCCSC(=O)C(C)(C)C)OCC2OC(n3cc(C)c(=O)[nH]c3=O)CC2N=[N+]=[N-])cc1 (some centres undefined)
EC50 [14]: 2 nM
EC50 [15]: 37 nM
CC50 [16]: > 100000 nM
CC50 [17]: > 100000 nM
EC50 [18]: 1800 nM
CC50 [19]: > 10000 nM
logP [6]: 2.25

From ChEMBL document CHEMBL1133117, “S-Acyl-2-thioethyl aryl phosphotriester derivatives as mononucleotide prodrugs” (J Med Chem, 2000)
